Results on 19 molecules are retold here after ChEMBL document CHEMBL1772978, “Exploration of the activity of 7-pyrrolidino-8-methoxyisothiazoloquinolones against methicillin-resistant Staphylococcus aureus (MRSA)” (J Med Chem, 2011).

For series [1], the system named is Staphylococcus aureus. The experiment in a line: Antibacterial activity against methicillin-sensitive Staphylococcus aureus ATCC 29213 after 24 hrs by microdilution method. As to conditions: ATCC 29213, 24 h. The class given is functional. In outline:
(§1)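 MIC taken as the lowest concentration with no visible bacterial growth after 18-24 h at 37 °C, given in μg/mL; modal value of multiple experiments.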
(In broth dilution the organism is exposed to a series of concentrations in liquid medium.)

Series [2] has as its system Escherichia coli. The experiment in a line: Antibacterial activity against Escherichia coli ATCC25922 after 24 hrs by microdilution method. The class given is functional. The settings on record: ATCC25922, 24 h. The procedure, abridged: as §1
Series [3] deals with Staphylococcus aureus. The experiment in a line: Antibacterial activity against methicillin- and quinolone-resistant Staphylococcus aureus ATCC700699 after 24 hrs by microdilution method. It is filed as functional. The settings on record: ATCC700699, 24 h. The procedure, abridged: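 Broth microdilution; MIC read as the lowest compound concentration that prevents visible bacterial growth after incubation at 37 °C for 18–24 h, and expressed in μg/mL.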

Series [4] in a line: Cytotoxicity against human Hep2 cells after 72 hrs by alamar blue assay. It is filed as cell-based. The settings on record: HEp-2 cells. For orientation: Resazurin is reduced to fluorescent resorufin, in cell work by metabolically active cells.

SMILES strings stand for the structures. Converted amounts (≈) assume the structure as drawn.

One may read the MIC as the smallest concentration in the dilution series that meets the test's criterion for growth inhibition. Higher therefore signals weaker potency. The CC50 is the concentration giving 50% cytotoxicity. A low value points to greater toxicity to the cells. As for `COc1c(N2CC[C@H](C(C)(C)N)C2)c(F)cc2c(=O)c3c(=O)[nH]sc3n(C3CC3)c12`, the MIC in series [1] turned out to be 0.03 µg/mL (≈ 0.0694 µM); in series [2], 0.13 µg/mL (≈ 0.301 µM); in series [3] it was 2 µg/mL (≈ 4.62 µM). In series [4], this molecule had a CC50 at 72 h of 61 µM.

On to `CNC(C)(C)[C@@H]1CCN(c2c(F)cc3c(=O)c4c(=O)[nH]sc4n(C4CC4)c3c2OC)C1`, for which the minimum inhibitory concentration (MIC) in series [1] was determined as 0.008 µg/mL (≈ 0.0179 µM); in series [2], 0.13 µg/mL (≈ 0.291 µM); in series [3], 0.13 µg/mL (≈ 0.291 µM). The CC50 at 72 h in series [4] was determined as 28 µM.

Consider `CCNC(C)(C)[C@@H]1CCN(c2c(F)cc3c(=O)c4c(=O)[nH]sc4n(C4CC4)c3c2OC)C1`, for which the values for the minimum inhibitory concentration (MIC) in series [1], in series [2] and in series [3] were 0.02 µg/mL (≈ 0.0434 µM), 0.13 µg/mL (≈ 0.282 µM) and 0.5 µg/mL (≈ 1.09 µM), respectively. The molecule further registered a CC50 at 72 h in series [4] of 50 µM.

As for `COc1c(N2CC[C@@H](C(C)(C)NCCF)C2)c(F)cc2c(=O)c3c(=O)[nH]sc3n(C3CC3)c12`, the minimum inhibitory concentration (MIC) in series [1] came to 0.004 µg/mL (≈ 0.00836 µM); in series [2], 0.06 µg/mL (≈ 0.125 µM); in series [3] it was 0.06 µg/mL (≈ 0.125 µM). For the same molecule, half-maximal cytotoxicity in series [4] (CC50 at 72 h) was put at 19 µM.

As to `COc1c(N2CC[C@@H](C(C)(C)NCC(C)C)C2)c(F)cc2c(=O)c3c(=O)[nH]sc3n(C3CC3)c12`, the minimum inhibitory concentration (MIC) in series [1] was 0.06 µg/mL (≈ 0.123 µM); in series [2], 1 µg/mL (≈ 2.05 µM); in series [3], 2 µg/mL (≈ 4.09 µM). This molecule also had a CC50 at 72 h in series [4] of 88 µM.

As for `COc1c(N2CC[C@@H](C(C)(C)N(C)C)C2)c(F)cc2c(=O)c3c(=O)[nH]sc3n(C3CC3)c12`, the minimum inhibitory concentration (MIC) turned out to be 0.06 µg/mL (≈ 0.13 µM) in series [1], 0.13 µg/mL (≈ 0.282 µM) in series [2] and 1 µg/mL (≈ 2.17 µM) in series [3]. The molecule also returned a CC50 at 72 h in series [4] of 90 µM.

Take `COc1c(N2CC[C@@H](C3(N)CC3)C2)c(F)cc2c(=O)c3c(=O)[nH]sc3n(C3CC3)c12`: the minimal inhibitory concentration (MIC) in series [1] amounted to 0.001 µg/mL (≈ 0.00232 µM); in series [2], 0.008 µg/mL (≈ 0.0186 µM); in series [3], 0.06 µg/mL (≈ 0.139 µM). For the same molecule, the midpoint of cytotoxicity in series [4], the CC50 at 72 h, lay at 4 µM.

On to `CC[C@@H](NC)[C@@H]1CCN(c2c(F)cc3c(=O)c4c(=O)[nH]sc4n(C4CC4)c3c2OC)C1`, for which the MIC in series [1] is 0.03 µg/mL (≈ 0.0672 µM); in series [2] it was 0.13 µg/mL (≈ 0.291 µM); in series [3], 2 µg/mL (≈ 4.48 µM). The CC50 at 72 h in series [4] turned out to be 58 µM.

With `O=c1[nH]sc2c1c(=O)c1cc(F)c(N3CCNCC3)cc1n2C1CC1`, the minimal inhibitory concentration (MIC) in series [1] turned out to be 0.06 µg/mL (≈ 0.166 µM); in series [2], 0.004 µg/mL (≈ 0.0111 µM); in series [3], 4 µg/mL (≈ 11.1 µM). For the same molecule, it took 7 µM to reach half-maximal cytotoxicity in series [4] (CC50 at 72 h).

With `COc1c(N2CC[C@H](C(C)N)C2)c(F)cc2c(=O)c3c(=O)[nH]sc3n(C3CC3)c12` (mixture of isomers), the MIC was 0.03 µg/mL in series [1], 0.06 µg/mL in series [2] and 1 µg/mL in series [3].

With `COc1c(N2CC[C@@H](C(C)NCC(F)(F)F)C2)c(F)cc2c(=O)c3c(=O)[nH]sc3n(C3CC3)c12` (mixture of isomers), the MIC came to 0.13 µg/mL in series [1] and 4 µg/mL in series [3]. In addition, the CC50 at 72 h in series [4] amounted to 41 µM.

In the case of `COc1c(N2CC[C@H](C(C)NC3CC3)C2)c(F)cc2c(=O)c3c(=O)[nH]sc3n(C3CC3)c12` (mixture of isomers), the MIC turned out to be 0.02 µg/mL in series [1], 0.13 µg/mL in series [2] and 0.13 µg/mL in series [3]. For the same molecule, in series [4], the CC50 at 72 h was 43 µM.

As to `COc1c(N2CC[C@@H](C(C)NCC3CC3)C2)c(F)cc2c(=O)c3c(=O)[nH]sc3n(C3CC3)c12` (mixture of isomers), the MIC was found to be 0.03 µg/mL in series [1], 0.25 µg/mL in series [2] and 0.5 µg/mL in series [3]. The same molecule gave a 50% cytotoxic concentration (CC50) at 72 h in series [4] of 43 µM.

For `COc1c(N2CC[C@@H](C(C)NC3CCCC3)C2)c(F)cc2c(=O)c3c(=O)[nH]sc3n(C3CC3)c12` (mixture of isomers), the values for the minimal inhibitory concentration (MIC) in series [1] and in series [3] were 0.06 µg/mL and 4 µg/mL, respectively. The molecule further gave a CC50 at 72 h in series [4] of 42 µM.

In the case of `COc1c(N2CC[C@@H](C(C)N(C)C)C2)c(F)cc2c(=O)c3c(=O)[nH]sc3n(C3CC3)c12` (mixture of isomers), the MIC is 0.03 µg/mL in series [1], 0.06 µg/mL in series [2] and 1 µg/mL in series [3]. In series [4], this molecule registered a CC50 at 72 h of 40 µM.

Consider `CC[C@H](NC)[C@@H]1CCN(c2c(F)cc3c(=O)c4c(=O)[nH]sc4n(C4CC4)c3c2OC)C1` (mixture of isomers), for which the minimum inhibitory concentration (MIC) turned out to be 0.008 µg/mL in series [1], 0.06 µg/mL in series [2] and 0.5 µg/mL in series [3]. In series [4], the CC50 at 72 h came to 29 µM.

For `COc1c(N2CC[C@@H](C(N)c3nccs3)C2)c(F)cc2c(=O)c3c(=O)[nH]sc3n(C3CC3)c12` (mixture of isomers), the results for the MIC in series [1], in series [2] and in series [3] were 0.004 µg/mL, 0.13 µg/mL and 0.06 µg/mL, respectively. The CC50 at 72 h in series [4] was found to be 5 µM.

For the molecule `COc1c(N2CC[C@@H](C(N)c3ncco3)C2)c(F)cc2c(=O)c3c(=O)[nH]sc3n(C3CC3)c12` (mixture of isomers), the MIC in series [1] is 0.004 µg/mL; in series [2], 0.06 µg/mL; in series [3] it was 0.25 µg/mL. In series [4], this molecule registered a CC50 at 72 h of 5 µM.

As to `COc1c(N2CC[C@@H](C(N)c3ccccn3)C2)c(F)cc2c(=O)c3c(=O)[nH]sc3n(C3CC3)c12` (mixture of isomers), the values for the minimal inhibitory concentration (MIC) in series [1], in series [2] and in series [3] were 0.008 µg/mL, 0.06 µg/mL and 0.13 µg/mL, respectively. This molecule came in with a CC50 at 72 h in series [4] of 1 µM.
